Assay results gathered from unrelated publications.
Lines come from different studies, so protocols differ.
Effect on: cell growth or viability

Compound | cell line | assay | setting | quantity | result
COc1cc2c3c(n(CCCNCCO)c(=O)c2cc1OC)-c1nc2c(cc1C3=O)OCO2 | RPMI-8226 | MTS | 72 h | IC50 | 559 nM
COc1cccc2c1C(=O)c1c(O)c3c(c(O)c1C2=O)C[C@@](O)(C(=O)CO)C[C@@H]3O[C@H]1C[C@H](N)[C@H](O)[C@H](C)O1 | MDA-MB-157 | MTT | 72 h | IC50 | 500 nM
C=C(F)C(=O)N1CCN(c2nc(OC[C@@H]3CCCN3C)nc3c2CCN(c2cccc4cccc(Cl)c24)C3)C[C@@H]1CC#N | TOV21G | ATP luminescence |  | IC50 | > 10000 nM
C[C@H](NC(=O)[C@H](CC(=O)NCC(C)(C)C)NC(=O)C(=O)c1c[nH]c2ccccc12)C(=O)NCc1ccc(F)cc1F | RPMI-8226 | MTS | 72 h | IC50 | 11500 nM
CCC[C@H]1NC(=O)[C@H](Cc2cc(Cl)ccc2-c2cnn(C)c2)N(C)C(=O)[C@H](CC(C)C)NC(=O)[C@@H](N(C)C(=O)[C@H](CCCCN2CCOCC2)NC(=O)[C@@H](c2cccnc2)C2CCCCC2)CCCCNC1=O | NCI-H69 | MTT | 5 days | GI50 | 5200 nM
C=CC(=O)N1CCN(c2nc(=O)n(-c3c(C)ccnc3C(C)C)c3nc(-c4c(O)cccc4F)c(F)cc23)[C@@H](C)C1 | TOV21G | ATP luminescence |  | IC50 | > 10000 nM
CCCN1C(=O)[C@H](CC(C)C)NC(=O)[C@@H](N(C)C(=O)[C@H](CC2CCC2)NC(=O)[C@@H]2C[C@@H](F)CN2C(=O)[C@@](C)(O)C(F)(F)F)CCCCNC(=O)C2(CC2)NC(=O)[C@@H]1Cc1cc(Cl)ccc1Cl | NCI-H69 | MTT | 5 days | GI50 | 6 nM
CCNCCCn1c2c(c3cc(OC)c(OC)cc3c1=O)C(=O)c1cc3c(nc1-2)OCO3 | RPMI-8226 | MTS | 72 h | IC50 | 190 nM
C=CC(=O)NC1CCN(c2ncc3ncnc(Nc4ccc(Oc5ccc6c(c5)ncn6C)c(C)c4)c3n2)CC1 | CAL-120 |  |  | EC50 | 4930 nM
